Publication PMC5159310 (Bioorganic & medicinal chemistry letters, 2016)
Positions of bridges follow the written chain, without caps; N, C: chain ends. Non-standard residues stand in square brackets, D forms with d. Residues, ends and D or L forms follow the SMILES beside them. Nle = CCCC[C@H](N)C(=O)O

Tests used:
[1] = Metabolic stability; format: in vitro ADME; conditions: rat, plasma
[2] = target: bradykinin receptors (BRs); assay: Radioligand competition assay using [3H]BK in rat brain membranes; format: binding; conditions: for BR, [3H]BK IC50 / BR, [3H]BK Log[IC50] / IC50: rat brain membranes, pH 6.8, [3H]BK; for BR, [3H]BK Log[IC50]: logarithmic value (negative); for IC50: read-out: BR, [3H]BK IC50
How it was run: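 Competitive binding against [3H]BK in rat brain membranes at pH 6.8. Non-specific binding was defined with 10 μM kallidin. Data came from at least two independent experiments run in duplicate. IC50 was derived by nonlinear least-squares regression and also reported as a logarithmic value.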

Row | Compound | half-life [1] | BR, [3H]BK IC50 [2] | BR, [3H]BK Log[IC50] [2] | IC50 [2] | other results
1 | CCCC[C@H](NC(=O)[C@H](CCCCN)NC(=O)[C@@H]1CCCN1C(=O)[C@H](CCCCN)NC(=O)[C@@H](N)CCCC)C(=O)N[C@@H](CCCCN)C(=O)O [ligand 1, H-Nle-Lys-Pro-Lys-Nle-Lys-OH] (H-[Nle]KPK[Nle]K-OH) | < 1 h |  |  |  | 
2 | CC[C@H](C)[C@@H]1NC(=O)[C@H](CCCNC(=N)N)NC(=O)[C@H](CC(C)C)NC(=O)[C@H](Cc2ccccc2)NC(=O)CC[C@@H](C(=O)N[C@@H](CCCCN)C(=O)O)NC(=O)[C@H](CCCNC(=N)N)NC1=O [ligand 5, c^N,6[Phe-Leu-Arg-Ile-Arg-Glu]-Lys-OH] (FLRIREK-OH; lactam N-6 (inferred)) | > 5 h |  |  |  | 
3 | H-c^1,5(-CH2CH2-)[Ala-Lys-Pro-Lys-Ala]-Lys-OH (AKPKA; not fully specified; -CH2CH2- dicarba bridge 1,5; C-terminal Lys; printed: Ala-Lys-Pro-Lys-Ala) [ligand 3] |  | no competition |  |  | 
4 | H-c^1,5(-cisCH=CH-)[Ala-Lys-Pro-Lys-Ala]-Lys-OH (AKPKA; not fully specified; cis-CH=CH- dicarba bridge 1,5; C-terminal Lys; printed: Ala-Lys-Pro-Lys-Ala) [ligand 2] |  | no competition |  |  | 
5 | c^N,5[Leu-Arg-Ile-Arg-Glu]-Lys-OH (LRIREK-OH; lactam N-5; SMILES CC[C@H](C)[C@@H]1NC(=O)[C@H](CCCNC(=N)N)NC(=O)[C@H](CC(C)C)NC(=O)CC[C@@H](C(=O)N[C@@H](CCCCN)C(=O)O)NC(=O)[C@H](CCCNC(=N)N)NC1=O) [ligand 7] |  |  | −5.82+0.09 | 1510 nM | reduction of affinity at the BRs (fold) ([2]; compared with linear ligand 4): 22 fold
6 | c^N,6[Lys-Leu-Arg-Ile-Arg-Glu]-Lys-OH (KLRIREK-OH; lactam N-6; SMILES CC[C@H](C)[C@@H]1NC(=O)[C@H](CCCNC(=N)N)NC(=O)[C@H](CC(C)C)NC(=O)[C@H](CCCCN)NC(=O)CC[C@@H](C(=O)N[C@@H](CCCCN)C(=O)O)NC(=O)[C@H](CCCNC(=N)N)NC1=O) [ligand 6] |  |  | −6.52+0.15 | 302 nM | 
